# Experimental data published in article PMC6753381 (Cell reports, 2019).
# “Also recorded” adds a separate entry of the source. Where a name gives a salt, the structure may show the parent alone.
# Columns and labels:
# [1] = test system: Ca45 2+ uptake in 3T3-L1 adipocytes; test: Ca45 2+ uptake assay in 3T3-L1 adipocytes; assay type: cell-based, mouse; details: differentiated 3T3-L1 adipocytes, 3 min, pH 7.4, 37°C; ISO 100 nM
# Procedure, shortened: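 Differentiated adipocytes were washed twice, 15 min apart, at 37°C in 150 mM NaCl, 5 mM KCl, 2 mM CaCl2 and 10 mM HEPES, pH 7.4. They were then incubated 3 min in Ca-free buffer with 2 μCi 45Ca2+, peptide at several concentrations and isoproterenol 100 nM. Stop with ice-cold Ca-free buffer containing 2 mM EGTA and 1 mM LaCl3, then three washes. Lysis in 0.1% Triton X-100; scintillation counting, cpm/well.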
# [2] = test system: C3aR1; details: cited from earlier work
# [3] = test system: 3T3-L1 adipocytes; test: Lipolysis; assay type: cell-based, mouse; details: 1 h pretreatment, ISO 50 nM, no TLQP-21
# Procedure, shortened: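 Adipocytes serum-starved 3 h in KRH buffer (HEPES 10 mM, CaCl2 2.2 mM, glucose 5.4 mM) with 1% fatty-acid-free BSA, then treated in KRH with 4% BSA. Inhibitors given as 1 h pretreatment (SKF-96365 dose series; AnC0A4 or KN-62 1 μM) before isoproterenol 50 nM. Medium heat-inactivated 60°C for 20 min. Free glycerol read colorimetrically at 540 nm, normalized to Bradford protein, fold over control.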
# [4] = test system: [Ca2+]i in 3T3-L1 cells; test: Fluo-4 intracellular calcium in 3T3-L1 cells; assay type: cell-based, mouse; details: SKF-96365 20 μM; for effect of inhibitor on TLQP-21-induced [Ca2+]i increase: TLQP-21 10 μM
# Procedure, shortened: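 Cells plated at 60% confluency on collagen-coated slides. Next day, loaded 30 min in HBSS with 2.5 μM Fluo-4 AM, washed 30 min, imaged live at 20X every second for 3 min. Agents added at 30 s; HBSS negative, ionomycin and UTP positive controls. Per-cell AUC over first 60 s, background-subtracted, basal-normalized, control-normalized, scaled 0–1; 8–50 cells, 2 experiments.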
# [5] = target: T1, m*C3aR1 (murinized hC3aR1) (Homo sapiens, UniProt Q16581, C420S/L413V/S400L/V103I/V419M); test: Tango β-arrestin recruitment assay, murinized hC3aR1; assay type: cell-based; details: ratio of EC50 hC3aR1 / m*C3aR1
# T1 sequence (Q16581 1-482 V103I/S400L/L413V/V419M/C420S): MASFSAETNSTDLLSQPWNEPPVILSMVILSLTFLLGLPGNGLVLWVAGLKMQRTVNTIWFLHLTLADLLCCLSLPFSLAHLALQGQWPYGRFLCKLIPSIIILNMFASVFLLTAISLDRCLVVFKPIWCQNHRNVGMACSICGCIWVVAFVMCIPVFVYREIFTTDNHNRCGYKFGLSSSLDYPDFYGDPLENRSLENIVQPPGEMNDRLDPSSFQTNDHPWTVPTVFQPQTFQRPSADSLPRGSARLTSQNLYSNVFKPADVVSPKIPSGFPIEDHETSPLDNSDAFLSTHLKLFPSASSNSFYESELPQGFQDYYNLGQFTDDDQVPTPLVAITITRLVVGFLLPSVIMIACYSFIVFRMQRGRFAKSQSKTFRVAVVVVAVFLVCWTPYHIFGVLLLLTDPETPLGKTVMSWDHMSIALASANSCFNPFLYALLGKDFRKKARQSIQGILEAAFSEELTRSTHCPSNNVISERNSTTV
# [6] = test system: C3aR1 R161A, R340A and D417A mutants; details: R340A, and D417A mutations, ref Sun et al., 1999; cited from earlier work
compound,measurement,setting,value
"CC(C)NCC(O)c1ccc(O)c(O)c1 (centres unmarked) [ISO, Isoproterenol hydrochloride]",Ca45 2+ uptake from the medium,[1],did not increase Ca45^2+ uptake under our experimental conditions and did not potentiate TLQP-21-mediated effects; also recorded: does not modify TLQP-21-induced Ca45^2+ uptake from the medium
RRRHFHHALPPAR,biological activity of truncated peptide,"[2]; ref Rivolta et al., 2017",retains full biological activity
COc1ccc(CCCOC(Cn2ccnc2)c2ccc(OC)cc2)cc1 (centres unmarked) [SKF-96365],effect of inhibitor on basal or ISO-induced lipolysis,[3],without affecting basal or ISO-induced lipolysis
same,basal fluorescence (Fluo-4),[4],mild SKF-96365-induced elevation of basal fluorescence
same,effect of inhibitor on TLQP-21-induced [Ca2+]i increase,[4],"TLQP-21-induced increase in [Ca^2+]i, measured by Fluo-4 fluorescence, is blocked; also recorded: blocked the TLQP-21-induced increase in [Ca^2+]i"
"C3a63–77: C3aR1 agonist C3a63–77 (LRRQHARASHLGLAR; C3a anaphylatoxin; UniProt P01024 734-748, looked up, fragment)",increase in β-arrestin potency at m*C3aR1 versus hC3aR1,[5],8.5 fold
"C3a: 77-amino-acid, full-length C3a; in b45 apparently the C3a63–77 peptide",increase in β-arrestin potency at m*C3aR1 versus hC3aR1,[5],8.5 fold
same,C3a binding affinity to C3aR1 mutants,[6],complete loss of C3a binding affinity to C3aR1
NC(N)=NCCC[C@H](NC(=O)COCC(c1ccccc1)c1ccccc1)C(=O)O [SB290157],effect of inhibitor on TLQP-21-induced [Ca2+]i increase,[4],antagonized TLQP-21-mediated calcium influx; also recorded: this effect is antagonized by the C3aR1 antagonist SB290157
HFHHALPPAR,biological activity of modified or truncated peptides,"[2]; ref Cero et al., 2014",only retained minimal biological activity
CN([C@@H](Cc1ccc(OS(=O)(=O)c2cccc3cnccc23)cc1)C(=O)N1CCN(c2ccccc2)CC1)S(=O)(=O)c1cccc2cnccc12 [KN-62],effect of inhibitor on basal or ISO-induced lipolysis,[3],without affecting basal or ISO-induced lipolysis per se
